Measured values of several laboratories.
Each line is one published result; the experiments were not run side by side.
Observed: chemical stability

SMILES | assay | system | setting | half-life [h]
CCOC(=O)c1nn(C(=O)C2CC2)c2ccccc2c1=O | – | aqueous buffer | pH 7.3 | 1.44
Cc1cn([C@H]2C=C[C@@H](CO)O2)c(=O)[nH]c1=O | HPLC | aqueous buffer | 920 µM, pH 7.3 | > 40
Cn1nnc2c(-c3ccccc3)ncn2c1=O | HPLC | PBS | pH 7.4 | > 20
Nc1nc2c(nc([N+](=O)[O-])n2[C@@H]2O[C@H](CO)[C@@H](O)[C@H]2O)c(=O)[nH]1 | HPLC | aqueous buffer | 500 µM, pH 2 | 5.35
COc1ccc(OC)c(/C=C2\CC/C(=C\c3ccc(O)c(OC)c3)C2=O)c1 | HPLC | culture medium | 10 µM | 2.6
CO[C@@H](C[C@H]1C(C)=CC[C@@H]2[C@]3(C)C[C@H](O[C@@H]4O[C@@H](C)[C@H](OC(=O)c5cccc(O)c5)[C@@H](O[C@@H]5O[C@H](CO)[C@@H](O)[C@H](O)[C@H]5NC(C)=O)[C@H]4O)[C@@H](O)C(C)(C)[C@H]3CC[C@]21C)[C@H](N)C(=O)O.O=C(O)C(F)(F)F | – | simulated intestinal fluid | 1 µM, pH 6.8 | > 8
CO[C@@H]1[C@H](O)[C@@H](CO)O[C@H]1n1c([N+](=O)[O-])nc2c(=O)[nH]c(N)nc21 | HPLC | aqueous buffer | 500 µM, pH 2 | 11
O=C(OC(C(F)(F)F)C(F)(F)F)N1CCC(CNS(=O)(=O)c2ccc(Cl)cc2)CC1 | HPLC | aqueous buffer | 167 µM, pH 7.4 | 6.86
Cc1cccc(C(=O)n2ncc(=O)c3cc([N+](=O)[O-])ccc32)c1 | – | aqueous buffer | pH 7.3 | 0.55
Cc1ccc(S(=O)(=O)NCC2CCN(C(=O)OC(C(F)(F)F)C(F)(F)F)CC2)cc1 | HPLC | aqueous buffer | 167 µM, pH 7.4 | 1.24
COc1cc(/C=C/C(=O)CC(=O)/C=C/c2ccc(O)c(OC)c2)ccc1O | HPLC | culture medium | 10 µM | 0.9
COc1ccc(S(=O)(=O)NCC2CCN(C(=O)OC(C(F)(F)F)C(F)(F)F)CC2)cc1 | HPLC | aqueous buffer | 167 µM, pH 7.4 | 2.58
Cc1cccc(C(=O)Oc2cnnc3ccc([N+](=O)[O-])cc23)c1 | – | aqueous buffer | pH 7.3 | 0.698
